Measured values reported in ChEMBL document CHEMBL1151856, “Novel, potent, and radio-iodinatable somatostatin receptor 1 (sst1) selective analogues” (J Med Chem, 2009).
Calls of active or inactive are those of the source. No cut-off for these calls is given here. Positions of bridges follow the written chain, without caps; N, C: chain ends. Non-standard residues stand in square brackets, D forms with d. Residues, ends and D or L forms follow the SMILES beside them. Phe(4-CH2NHiPr) = CC(C)NCc1ccc(C[C@H](N)C(=O)O)cc1

Experiments:
[1] = molecular target: Somatostatin receptor type 4 (Homo sapiens, UniProt P31391); experiment: Displacement of [125I]LTT-SRIF-28 from human sst4 receptor by autoradiography
Somatostatin receptor type 4, sequence (P31391 whole entry): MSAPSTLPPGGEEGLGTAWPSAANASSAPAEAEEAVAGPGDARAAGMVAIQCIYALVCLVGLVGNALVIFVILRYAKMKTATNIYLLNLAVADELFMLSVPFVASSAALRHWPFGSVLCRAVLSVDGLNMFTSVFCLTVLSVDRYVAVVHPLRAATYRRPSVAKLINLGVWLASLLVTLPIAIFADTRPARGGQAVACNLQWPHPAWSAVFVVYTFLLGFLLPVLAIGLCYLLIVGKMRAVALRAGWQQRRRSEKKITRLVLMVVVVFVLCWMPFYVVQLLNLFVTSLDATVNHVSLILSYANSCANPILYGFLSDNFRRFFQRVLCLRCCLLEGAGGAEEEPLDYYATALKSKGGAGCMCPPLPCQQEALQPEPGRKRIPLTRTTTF

[2] = molecular target: Somatostatin receptor type 2 (Homo sapiens, UniProt P30874); experiment: Displacement of [125I]LTT-SRIF-28 from human sst2 receptor by autoradiography
Somatostatin receptor type 2, sequence (P30874 whole entry): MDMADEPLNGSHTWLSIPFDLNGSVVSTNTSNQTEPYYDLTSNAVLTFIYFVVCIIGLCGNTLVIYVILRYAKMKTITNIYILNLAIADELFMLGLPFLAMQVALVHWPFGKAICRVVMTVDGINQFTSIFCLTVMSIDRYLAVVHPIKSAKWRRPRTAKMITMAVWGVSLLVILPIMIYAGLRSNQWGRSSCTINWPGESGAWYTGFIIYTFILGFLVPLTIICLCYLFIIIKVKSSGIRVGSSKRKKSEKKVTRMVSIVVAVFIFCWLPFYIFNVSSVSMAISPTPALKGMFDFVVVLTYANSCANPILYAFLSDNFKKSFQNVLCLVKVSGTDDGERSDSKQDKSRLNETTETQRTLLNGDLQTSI
In short: (§1)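 Competition autoradiography on 20-μm cryostat sections of membrane pellets from cells expressing each cloned receptor. Buffer was 170 mM Tris-HCl pH 8.2 with 1% BSA, bacitracin and 10 mM MgCl2. Cold washes, 1-week film exposure, image quantification against isotope standards, IC50 derived.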

[3] = molecular target: T1, Somatostatin receptor type 1 (Homo sapiens, UniProt P30872); experiment: Displacement of [125I]LTT-SRIF-28 from human sst1 receptor by autoradiography; in short: as §1
T1 sequence (P30872 whole entry): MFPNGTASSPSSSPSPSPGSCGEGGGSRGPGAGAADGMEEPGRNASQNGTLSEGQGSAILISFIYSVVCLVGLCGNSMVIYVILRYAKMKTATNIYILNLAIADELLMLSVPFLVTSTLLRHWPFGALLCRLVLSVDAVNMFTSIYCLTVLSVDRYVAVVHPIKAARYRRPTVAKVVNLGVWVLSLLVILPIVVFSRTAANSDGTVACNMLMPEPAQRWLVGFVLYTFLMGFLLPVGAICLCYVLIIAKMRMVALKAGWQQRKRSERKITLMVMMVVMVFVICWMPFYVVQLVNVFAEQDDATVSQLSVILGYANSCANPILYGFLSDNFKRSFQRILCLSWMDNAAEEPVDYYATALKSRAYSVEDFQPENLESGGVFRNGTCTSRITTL

[4] = molecular target: Somatostatin receptor type 3 (Homo sapiens, UniProt P32745); experiment: Displacement of [125I]LTT-SRIF-28 from human sst3 receptor by autoradiography; in short: as §1
Somatostatin receptor type 3, sequence (P32745 whole entry): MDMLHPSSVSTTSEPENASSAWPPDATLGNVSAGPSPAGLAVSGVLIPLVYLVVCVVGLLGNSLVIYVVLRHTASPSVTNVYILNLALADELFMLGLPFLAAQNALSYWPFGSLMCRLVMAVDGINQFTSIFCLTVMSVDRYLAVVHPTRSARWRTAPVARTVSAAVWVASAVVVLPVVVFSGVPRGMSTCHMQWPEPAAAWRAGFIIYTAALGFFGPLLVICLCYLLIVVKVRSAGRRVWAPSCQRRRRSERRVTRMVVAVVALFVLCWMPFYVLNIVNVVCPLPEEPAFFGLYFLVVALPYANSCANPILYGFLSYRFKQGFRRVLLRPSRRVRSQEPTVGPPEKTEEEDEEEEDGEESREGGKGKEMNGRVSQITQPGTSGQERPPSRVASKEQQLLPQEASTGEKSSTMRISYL

[5] = molecular target: Somatostatin receptor type 5 (Homo sapiens, UniProt P35346); experiment: Displacement of [125I]LTT-SRIF-28 from human sst5 receptor by autoradiography; in short: as §1
Somatostatin receptor type 5, sequence (P35346 whole entry): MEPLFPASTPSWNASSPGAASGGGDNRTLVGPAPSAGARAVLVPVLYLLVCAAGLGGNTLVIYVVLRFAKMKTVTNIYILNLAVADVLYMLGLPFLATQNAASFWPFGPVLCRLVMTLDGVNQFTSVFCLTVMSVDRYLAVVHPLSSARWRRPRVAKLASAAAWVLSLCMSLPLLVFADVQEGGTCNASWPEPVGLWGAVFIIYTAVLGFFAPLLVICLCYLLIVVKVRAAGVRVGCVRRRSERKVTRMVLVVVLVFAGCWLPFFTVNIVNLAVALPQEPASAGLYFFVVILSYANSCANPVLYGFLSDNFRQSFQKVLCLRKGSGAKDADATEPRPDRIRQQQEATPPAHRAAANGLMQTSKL

[6] = molecular target: T1, Somatostatin receptor type 1; experiment: Agonist activity at human sst1 receptor expressed in Chinese hamster CCL39 cells by luciferase reporter gene assay relative to somatostatin-14; format: functional, cell-based

SMILES | IC50 [1] [nM] | IC50 [2] [nM] | IC50 [3] [nM] | IC50 [4] [nM] | IC50 [5] [nM] | Activity [6] | EC50 [6] [nM]
CC(C)NCc1ccc(C[C@@H]2NC(=O)[C@@H](N(C)C(=O)c3ccc4ccccc4c3)NC(=O)[C@H](Cc3ccccc3)NC(=O)[C@@H](N)CSSC[C@@H](C(=O)N[C@H](C(N)=O)[C@@H](C)O)NC(=O)[C@H](Cc3ccccc3)NC2=O)cc1 | 95 | > 1000 | 1 | 681 | > 1000 | Active | 3.9
CC(C)NCc1ccc(C[C@@H]2NC(=O)[C@H](N(C)C(=O)c3ccc4ccccc4c3)NC(=O)[C@H](Cc3ccccc3)NC(=O)[C@@H](N)CSSC[C@@H](C(=O)N[C@H](C(N)=O)[C@@H](C)O)NC(=O)[C@H](Cc3ccccc3)NC2=O)cc1 |  | > 1000 | 37 | 253 | > 1000 |  | 
CC(C)NCc1ccc(C[C@@H]2NC(=O)[C@@H](Cc3c[nH]c4ccccc34)NC(=O)[C@H](Cc3ccccc3)NC(=O)[C@@H](NC(=O)[C@@H](N)Cc3ccc(O)cc3)CSSC[C@@H](C(=O)N[C@H](C(N)=O)[C@@H](C)O)NC(=O)[C@H](Cc3ccccc3)NC(=O)[C@H]([C@@H](C)O)NC2=O)cc1 (H-YCF[dW][Phe(4-CH2NHiPr)]TFCT-NH2; disulfide 2-8) | > 1000 | > 1000 | 150 | 60 | > 1000 |  | 
CC(C)NCc1ccc(C[C@@H]2NC(=O)[C@H](N(C)C(=O)c3ccc4ccccc4c3)NC(=O)[C@H](Cc3ccccc3)NC(=O)[C@@H](NC(=O)[C@H](N)Cc3ccc(O)cc3)CSSC[C@@H](C(=O)N[C@H](C(N)=O)[C@@H](C)O)NC(=O)[C@H](Cc3ccccc3)NC2=O)cc1 | > 1000 | > 1000 |  | > 1000 | > 1000 |  | 
CC(C)NCc1ccc(C[C@@H]2NC(=O)[C@@H](Cc3c[nH]c4ccccc34)NC(=O)[C@H](Cc3ccccc3)NC(=O)[C@H](Cc3ccccc3)NC(=O)[C@H](CCCCN)NC(=O)[C@@H](N)CSSC[C@@H](C(=O)O)NC(=O)[C@H](CO)NC(=O)[C@H]([C@@H](C)O)NC(=O)[C@H](Cc3ccc(O)c([125I])c3)NC(=O)[C@H]([C@@H](C)O)NC2=O)cc1 |  |  | 3.6 |  |  |  | 
CC(C)NCc1ccc(C[C@@H]2NC(=O)[C@@H](N(C)C(=O)c3ccc4ccccc4c3)NC(=O)[C@H](Cc3ccccc3)NC(=O)[C@@H](NC(=O)[C@H](N)Cc3ccc(O)cc3)CSSC[C@@H](C(=O)N[C@H](C(N)=O)[C@@H](C)O)NC(=O)[C@H](Cc3ccccc3)NC2=O)cc1 | 27 | > 1000 |  | 158 | > 1000 |  | 
CC(C)NCc1ccc(C[C@@H]2NC(=O)[C@@H](N(C)C(=O)c3ccc4ccccc4c3)NC(=O)[C@H](Cc3ccccc3)NC(=O)[C@H](N)CSSC[C@@H](C(=O)N[C@@H](Cc3ccc4ccccc4c3)C(N)=O)NC(=O)[C@H](Cc3ccccc3)NC2=O)cc1 (single isomer, unassigned) |  |  |  |  |  | Active | 
CC(C)NCc1ccc(C[C@@H]2NC(=O)[C@@H](Cc3c[nH]c4ccccc34)NC(=O)[C@H](Cc3ccccc3)NC(=O)[C@H](Cc3ccccc3)NC(=O)[C@@H](N)CSSC[C@@H](C(=O)O)NC(=O)[C@H](Cc3ccccc3)NC(=O)[C@H]([C@@H](C)O)NC2=O)cc1 (H-CFF[dW][Phe(4-CH2NHiPr)]TFC-OH; disulfide 1-8) | > 1000 | > 1000 | > 1000 | > 1000 | > 1000 |  | 
CC(C)NCc1ccc(C[C@@H]2NC(=O)[C@@H](Cc3c[nH]c4ccccc34)NC(=O)[C@H](Cc3ccccc3)NC(=O)[C@H](Cc3ccccc3)NC(=O)[C@H](CCCCN)NC(=O)[C@@H](NC(=O)[C@@H](N)Cc3ccc(O)cc3)CSSC[C@@H](C(=O)O)NC(=O)[C@H](CO)NC(=O)[C@H]([C@@H](C)O)NC(=O)[C@H](Cc3ccccc3)NC(=O)[C@H]([C@@H](C)O)NC2=O)cc1 (H-YCKFF[dW][Phe(4-CH2NHiPr)]TFTSC-OH; disulfide 2-12) | > 1000 | > 1000 |  | > 1000 |  | Active | 
C[C@@H](O)[C@H](NC(=O)[C@@H]1CSSC[C@H](NC(=O)[C@H](N)Cc2ccccc2)C(=O)N[C@@H](Cc2ccccc2)C(=O)N[C@H](Cc2c[nH]c3ccccc23)C(=O)N[C@@H](CCCCN)C(=O)N[C@@H]([C@@H](C)O)C(=O)N1)C(N)=O |  |  | > 1000 |  |  |  | 
CC(C)NCc1ccc(C[C@@H]2NC(=O)[C@H](N(C)C(=O)c3ccc4ccccc4c3)NC(=O)[C@H](Cc3ccccc3)NC(=O)[C@@H](N)CSSC[C@@H](C(N)=O)NC(=O)[C@H](Cc3ccc(O)cc3)NC2=O)cc1 | > 1000 | > 1000 | 530 | > 1000 | > 1000 |  | 
CC(C)NCc1ccc(C[C@@H]2NC(=O)[C@@H](N(C)C(=O)c3ccc4ccccc4c3)NC(=O)[C@H](Cc3ccccc3)NC(=O)[C@H](NC(=O)[C@@H](N)Cc3ccc(O)cc3)CSSC[C@@H](C(=O)N[C@@H](Cc3ccc4ccccc4c3)C(N)=O)NC(=O)[C@H](Cc3ccccc3)NC2=O)cc1 | 270 | > 1000 | 8.2 | 410 | > 1000 | Active | 
CC(C)NCc1ccc(C[C@@H]2NC(=O)[C@@H](N(C)C(=O)c3ccc4ccccc4c3)NC(=O)[C@H](Cc3ccccc3)NC(=O)[C@@H](N)CSSC[C@@H](C(N)=O)NC(=O)[C@H](Cc3ccc(O)cc3)NC2=O)cc1 |  | > 1000 | 4.7 | 252 | > 1000 | Active | 

The next lines start with the values.

IC50 [1] [nM] | IC50 [2] [nM] | IC50 [3] [nM] | IC50 [4] [nM] | IC50 [5] [nM] | Activity [6] | EC50 [6] [nM] | SMILES
932 | > 1000 | 189 | 789 | > 1000 |  |  | CC(C)NCc1ccc(C[C@@H]2NC(=O)[C@@H](Cc3c[nH]c4ccccc34)NC(=O)[C@H](Cc3ccccc3)NC(=O)[C@H](Cc3ccccc3)NC(=O)[C@H](CCCCN)NC(=O)[C@@H](N)CSSC[C@@H](C(=O)O)NC(=O)[C@H](Cc3ccccc3)NC(=O)[C@H]([C@@H](C)O)NC2=O)cc1 (H-CKFF[dW][Phe(4-CH2NHiPr)]TFC-OH; disulfide 1-9)
562 | > 1000 | 3.3 | > 1000 | > 1000 |  |  | CC(C)NCc1ccc(C[C@@H]2NC(=O)[C@@H](N(C)C(=O)c3ccc4ccccc4c3)NC(=O)[C@H](Cc3ccccc3)NC(=O)[C@H](Cc3ccccc3)NC(=O)[C@H](CCCCN)NC(=O)[C@@H](N)CSSC[C@@H](C(=O)O)NC(=O)[C@H](CO)NC(=O)[C@H]([C@@H](C)O)NC(=O)[C@H](Cc3ccc(O)cc3)NC(=O)[C@H]([C@@H](C)O)NC2=O)cc1
> 1000 | > 1000 | 31 | 150 | > 1000 |  |  | CC(C)NCc1ccc(C[C@@H]2NC(=O)[C@@H](Cc3c[nH]c4ccccc34)NC(=O)[C@H](Cc3ccccc3)NC(=O)[C@H](Cc3ccccc3)NC(=O)[C@H](CCCCN)NC(=O)[C@@H](N)CSSC[C@@H](C(=O)O)NC(=O)[C@H](CO)NC(=O)[C@H]([C@@H](C)O)NC(=O)[C@H](Cc3ccccc3)NC(=O)[C@H]([C@@H](C)O)NC2=O)cc1 (H-CKFF[dW][Phe(4-CH2NHiPr)]TFTSC-OH; disulfide 1-11)
> 1000 | > 1000 | 189 | 463 | > 1000 |  |  | CC(C)NCc1ccc(C[C@@H]2NC(=O)[C@H](N(C)C(=O)c3ccc4ccccc4c3)NC(=O)[C@H](Cc3ccccc3)NC(=O)[C@H](NC(=O)[C@@H](N)Cc3ccc(O)cc3)CSSC[C@@H](C(=O)N[C@@H](Cc3ccc4ccccc4c3)C(N)=O)NC(=O)[C@H](Cc3ccccc3)NC2=O)cc1
 | > 1000 | 108 | > 1000 | > 1000 |  |  | CC(C)NCc1ccc(C[C@@H]2NC(=O)[C@@H](Cc3c[nH]c4ccccc34)NC(=O)[C@H](Cc3ccccc3)NC(=O)[C@@H](N)CSSC[C@@H](C(=O)N[C@H](C(N)=O)[C@@H](C)O)NC(=O)[C@H](Cc3ccccc3)NC2=O)cc1 (H-CF[dW][Phe(4-CH2NHiPr)]FCT-NH2; disulfide 1-6)
 | > 1000 | 14 | 72 | > 1000 |  |  | CC(C)NCc1ccc(C[C@@H]2NC(=O)[C@@H](Cc3c[nH]c4ccccc34)NC(=O)[C@H](Cc3ccccc3)NC(=O)[C@@H](NC(=O)[C@H](N)Cc3ccccc3)CSSC[C@@H](C(=O)N[C@H](C(N)=O)[C@@H](C)O)NC(=O)[C@H](Cc3ccccc3)NC2=O)cc1 (H-[dF]CF[dW][Phe(4-CH2NHiPr)]FCT-NH2; disulfide 2-7)
